G6PDH counter – L. mesenteroides G6PDH inhibition counter-screen. Purified L. mesenteroides G6PDH, diaphorase/resazurin coupled fluorescence, 45 min. inhibition, % at 5 µM. hit rate 0.12% among 200,000; in the data active = inhibition above about 50%
PfGluPho inh – PfG6PD (Plasmodium falciparum) enzyme inhibition; hit rate 0.78% among 350,000; inhibition, % at 20 µM; PfGluPho enzyme, NADPH resazurin-diaphorase fluorescence;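 active = inhibition reaching at least a set limit at 20 µM in the primary screen, cut at about 59% in these data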
Diaphorase inh – counter-screen for diaphorase-based assays: diaphorase inhibitors and chemical oxidizers | AID 1217 | diaphorase resazurin-to-resorufin fluorescence, NADH, 16 min; bacterial (C. kluyveri) enzyme, not human | hit rate 0.69% among 190,000 | inhibition, % at 20 µM;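 active = primary screen inhibition at 20 µM above a set limit, cut at about 50% in these data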
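controls = No-NADH positive control and DMSO neutral control | system = Clostridium kluyveri diaphorase enzyme | timing = reaction incubation of 16 min at room temperature | signal = resorufin fluorescence 544/590 nm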
HKDC1 inhibitor – HKDC1 (human) hexokinase inhibition | Q2TB90 | recombinant HKDC1, G6PDH/diaphorase resazurin coupled fluorescence | AID 493160 | hit rate 0.16% among 340,000 | inhibition, % at 20 µM;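 active = inhibition above about 35% when tested at 20 µM, limit read from the data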
Target sequence (Q2TB90 whole entry, looked up): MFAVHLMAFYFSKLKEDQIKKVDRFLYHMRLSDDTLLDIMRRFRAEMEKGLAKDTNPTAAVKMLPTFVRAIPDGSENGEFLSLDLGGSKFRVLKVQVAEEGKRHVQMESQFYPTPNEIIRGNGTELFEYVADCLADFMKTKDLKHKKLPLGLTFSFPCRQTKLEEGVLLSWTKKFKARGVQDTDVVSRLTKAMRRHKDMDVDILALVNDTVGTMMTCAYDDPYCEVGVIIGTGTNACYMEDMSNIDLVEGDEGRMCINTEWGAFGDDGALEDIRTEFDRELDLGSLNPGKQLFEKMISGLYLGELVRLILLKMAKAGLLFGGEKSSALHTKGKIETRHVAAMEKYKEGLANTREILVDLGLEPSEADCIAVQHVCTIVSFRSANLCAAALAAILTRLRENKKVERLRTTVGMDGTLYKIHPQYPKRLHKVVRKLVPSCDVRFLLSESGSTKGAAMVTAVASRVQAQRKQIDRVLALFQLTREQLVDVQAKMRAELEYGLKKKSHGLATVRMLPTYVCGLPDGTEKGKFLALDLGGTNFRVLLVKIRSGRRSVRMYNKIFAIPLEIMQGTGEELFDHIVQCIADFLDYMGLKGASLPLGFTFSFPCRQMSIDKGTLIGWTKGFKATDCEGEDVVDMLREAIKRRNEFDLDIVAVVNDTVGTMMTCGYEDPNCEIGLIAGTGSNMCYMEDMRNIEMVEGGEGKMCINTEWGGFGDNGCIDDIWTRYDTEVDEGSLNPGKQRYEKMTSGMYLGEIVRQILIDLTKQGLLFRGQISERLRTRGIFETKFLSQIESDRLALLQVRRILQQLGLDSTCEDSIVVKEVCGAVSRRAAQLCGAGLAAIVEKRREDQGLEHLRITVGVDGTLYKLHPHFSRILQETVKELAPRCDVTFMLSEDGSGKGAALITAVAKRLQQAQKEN
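Test system: recombinant HKDC1 (HK5) hexokinase enzyme, produced in-house; Amount: enzyme 5 µg/mL final; Buffer or medium: Tris pH 8.0 buffer with MgCl2, Tween-20, BSA, BME; Reagent: glucose and ATP substrates; Doses: 20 µM test compound, 1% DMSO; Incubation: 90 min reaction incubation at room temperature, dark; Detection: resorufin fluorescence at 613 nm.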
HKDC1 act conf2 – confirmation of human HKDC1 activators. recombinant HKDC1, G6PDH/diaphorase resazurin fluorescence; hits give low values. inhibition, % at 20 µM. hit rate 14% among 740. shares compounds with HKDC1 inhibitor;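 active = inhibition at or below a set negative limit, negative inhibition meaning the enzyme was activated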
PfG6PD confirm – confirmation of Plasmodium falciparum G6PD inhibitors; recombinant PfGluPho, NADPH-diaphorase-resazurin fluorescence; shares compounds with PfGluPho inh; inhibition, % at 20 µM; hit rate 34% among 2,400;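 active = inhibition of at least 50% at 20 µM in any single replicate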
Diaphorase 10uM – counter-screen for P. falciparum G6PD inhibitors: diaphorase inhibitors, oxidizers | shares compounds with PfGluPho inh | diaphorase-coupled resazurin reduction, fluorescence, NADPH 10 uM | inhibition, % at 20 µM | hit rate 39% among 820 | AID 504862;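 active = average inhibition reaching 50% or more with the compound at 20 µM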;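 note: resorufin red fluorescence formed as diaphorase reduces resazurin using NADPH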
Diaph ctr 30uM – inhibits diaphorase or oxidizes, flagging false PfG6PD hits. Diaphorase/resazurin coupled assay, resorufin fluorescence, 30 uM NADPH. hit rate 29% among 820. shares compounds with PfGluPho inh. inhibition, % at 20 µM;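 active = inhibition averaging 50% or more, tested at 20 µM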
Of the large screens only hits and unclear results are named; the others gave an inactive call (follow-up assays come after a bar, where shown); ! = repeats disagree. This is a sample that favours compounds with a hit; in the whole collection about 1.2% have one here.

COc1cc2c(cc1OC)CN(c1ccc(F)cc1[N+](=O)[O-])CC2	none (no result: G6PDH counter, Diaphorase inh)
COc1cccc(C(=O)NCC(c2ccco2)N2CCc3ccccc3C2)c1 (centres undefined)	none (no result: G6PDH counter, Diaphorase inh) | HKDC1 act conf2 inactive
CCOC(=O)C(C(=O)OCC)C(c1ccccc1)N1CCN(c2ccccc2)CC1 (centres undefined)	none (no result: G6PDH counter, Diaphorase inh)
O=C1C(Nc2ccccc2)=C/C(=N/S(=O)(=O)c2cccs2)c2ccccc21	PfGluPho inh 110, HKDC1 inhibitor 68 | HKDC1 act conf2 inactive | PfG6PD confirm 92 | Diaphorase 10uM 78 | Diaph ctr 30uM 80
CC[C@]1(C(=O)OC)[C@H]2C(=O)N(Cc3ccccc3)C(=O)[C@H]2[C@H]2CN=C(SCC3CC3)N21	none (no result: G6PDH counter, Diaphorase inh)
COc1cc(/C=C2\SC(c3ccc(C)cc3)=NC2=O)ccc1O	PfGluPho inh 64 | HKDC1 act conf2 inactive | PfG6PD confirm 54 | Diaphorase 10uM inactive | Diaph ctr 30uM inactive
CC(C)(C=O)C1=CC(=O)c2ccccc2C1=O	PfGluPho inh 119, HKDC1 inhibitor 51 | HKDC1 act conf2 inactive | PfG6PD confirm 103 | Diaphorase 10uM 85 | Diaph ctr 30uM 66
COc1ccc(C(=O)c2coc3c2C(=O)C(=O)c2ccccc2-3)cc1	PfGluPho inh 111, HKDC1 inhibitor 61 (no result: G6PDH counter, Diaphorase inh) | HKDC1 act conf2 inactive | PfG6PD confirm 104 | Diaphorase 10uM 97 | Diaph ctr 30uM 92
O=C(O)c1cc(O)c2c(c1)[C@H]([C@H]1c3cc(C(=O)O)cc(O)c3C(=O)c3c(O[C@@H]4O[C@H](CO)[C@@H](O)[C@H](O)[C@H]4O)cccc31)c1cccc(OC3O[C@H](CO)[C@@H](O)[C@H](O)[C@H]3O)c1C2=O (some centres undefined)	PfGluPho inh 71, HKDC1 inhibitor 87 (no result: G6PDH counter, Diaphorase inh) | HKDC1 act conf2 inactive | PfG6PD confirm inactive
O=Nc1c(O)ccc2cc(S(=O)(=O)O)ccc12	PfGluPho inh 102 (no result: G6PDH counter, Diaphorase inh) | HKDC1 act conf2 inactive | PfG6PD confirm 90 | Diaphorase 10uM 76 | Diaph ctr 30uM 73
Cc1ccc(S(=O)(=O)/N=C(/c2ccc(F)cc2)N(C)C)cc1	none (no result: G6PDH counter, Diaphorase inh)
CC1=NOC(=O)/C1=C\c1ccc(-c2cc(Cl)ccc2Cl)o1	PfGluPho inh 80, HKDC1 inhibitor 57 | HKDC1 act conf2 inactive | PfG6PD confirm inactive
COC(=O)c1ccccc1NC1=C/C(=N\S(=O)(=O)c2ccc(C(=O)O)cc2)c2ccccc2C1=O	PfGluPho inh 96, HKDC1 inhibitor 82 (no result: G6PDH counter, Diaphorase inh) | HKDC1 act conf2 inactive | PfG6PD confirm 86 | Diaphorase 10uM 64 | Diaph ctr 30uM 64
COC(=O)c1ccccc1NC1=C/C(=N\S(=O)(=O)c2cccs2)c2ccccc2C1=O	PfGluPho inh 101, HKDC1 inhibitor 39! | HKDC1 act conf2 inactive | PfG6PD confirm 67 | Diaphorase 10uM inactive | Diaph ctr 30uM inactive
NS(=O)(=O)c1ccc(N/N=C/c2ccc(O)c(O)c2O)c([N+](=O)[O-])c1	PfGluPho inh 87, HKDC1 inhibitor 36 (no result: G6PDH counter, Diaphorase inh) | HKDC1 act conf2 inactive | PfG6PD confirm 70 | Diaphorase 10uM inactive | Diaph ctr 30uM inactive
O=C(O)c1[nH]c2ccccc2c1C(c1ccccc1)c1c(C(=O)O)[nH]c2ccccc12	none (no result: G6PDH counter, Diaphorase inh)
CC(OC(=O)c1cccc(-n2cnnn2)c1)C(=O)Nc1ccc(F)c(F)c1F (centres undefined)	none (no result: G6PDH counter, Diaphorase inh)
CC(/C=N/n1c(-c2ccccn2)n[nH]c1=S)=C\c1ccccc1	none (no result: G6PDH counter, Diaphorase inh)
CCOc1cccc(/C=N/NC(=S)Nc2ccccc2[N+](=O)[O-])c1O	none
O=C(O)c1cc(O)c2c(c1)[C@@H]([C@H]1c3cc(C(=O)O)cc(O)c3C(=O)c3c(O[C@@H]4O[C@H](CO)[C@@H](O)[C@H](O)[C@H]4O)cccc31)c1cccc(OC3O[C@H](CO)[C@@H](O)[C@H](O)[C@H]3O)c1C2=O (some centres undefined)	PfGluPho inh 69, HKDC1 inhibitor 83 (no result: G6PDH counter, Diaphorase inh) | HKDC1 act conf2 inactive | PfG6PD confirm inactive
CC(=O)n1cc([C@H]2C=C(C(=O)N3CCN(Cc4ccc5c(c4)OCO5)CC3)O[C@@H](OCc3ccc(CO)cc3)C2)c2ccccc21	none
CCN1CCc2c(C#N)c(N3CCCCC3)nc(NCc3ccccc3)c2C1	none

Screening data deposited in PubChem BioAssay by Sanford-Burnham Center for Chemical Genomics.
